Entries after “also recorded” stand apart in the source; their conditions may differ.
Tests used:
CCR2 = settings: Table S5C training set of 3D-QSAR; ref BindingDB; cited from earlier work
[1] = system: Human diploid fibroblasts (MRC-5); test: CCK8 viability assay in TGF-β-induced pulmonary fibrosis cell model; format: cell-based
Method in brief: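 MRC-5 fibroblasts were seeded at 2000 cells/well and given TGF-β (10 ng mL−1) for 48 h to build the fibrosis model. Test compound was dissolved in DMSO, diluted in DMEM and applied at 0, 1, 1.25, 2.5, 5, 10, 25, 50 and 100 μmol for 48 h, with a reference antifibrotic as positive control. CCK8 (10% volume) was added, plates incubated 3 h in the dark, and A450 read.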

MRC-5 cells = test: Hydroxyproline content in TGF-β-stimulated MRC-5 cells; format: cell-based, human; settings: 17 (50 μM), 67 (100 μM), nintedanib (10 μM), 48 hours, vs TGF-β model
Method in brief: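 TGF-β (10 ng mL−1, 48 h) stimulated MRC-5 fibrosis model cells were then exposed to test compound at a single concentration (50 or 100 μM), or to a reference antifibrotic at 10 μM, for 48 h. Hydroxyproline content was compared with the TGF-β-stimulated model.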

COL1A1 = test: RT-qPCR of COL1A1 mRNA in TGF-β-stimulated MRC-5 cells; format: cell-based, human; settings: 17 (50 μM), 67 (100 μM), nintedanib (10 μM), 48 hours, vs TGF-β model

Structure (SMILES)	IC50 (CCR2) [nM]	proliferation / 48-hour cell inhibition rate (CCK8) ([1]; TGF-β (10 ng mL^−1) induced MRC-5, 48-hour drug treatment, 0-100 μmol)	cytotoxic effect on the pulmonary fibrosis cell model, comparison ([1]; TGF-β induced MRC-5, 48 h, CCK8)	hydroxyproline (MRC-5 cells)	expression of COL1A1 (COL1A1)
Cc1ccc(-c2ccc3c(c2)C=C(C(=O)Nc2ccc(C[N+](C)(C)C4CCOCC4)cc2)CCC3)cc1 [BDBM50088301]	0.03	–	–	–	–
COC(=O)c1ccc2c(c1)NC(=O)/C2=C(\Nc1ccc(N(C)C(=O)CN2CCN(C)CC2)cc1)c1ccccc1 [nintedanib]	–	effectively suppressed the proliferation; also recorded: concentration-dependent increase in their inhibitory effects	even stronger cytotoxic effect than compound 17	significantly decreased	significantly decreased
